Reference: PubChem BioAssay AID1027 (Sanford-Burnham Center for Chemical Genomics, 2008)
In all, about 200,000 compounds went through this assay and fewer than 10 were called active. A selection follows. A number with no mark means an inactive call.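 Rule for the calls: active = luciferase activation factor, scaled between plate controls, of at least 2 with compound at 10 µM; inactive = the rest.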

molecular target: Luciferin 4-monooxygenase (Photinus pyralis) (UniProt P08659); assay: FLuc activators, initial screening, artefact control for FLuc-dependent activation tests, biochemical, ATPlite luminescence (AID 1027); details: ATPlite luciferase biochemical, 10 min, at 10 µM, stronger effect = higher value, 0 = ATP-free wells, 1 = DMSO control
Method in brief: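 Material: Luciferase/luciferin reagent mix; Doses: test compounds dosed from 2 mM stocks in 100% DMSO; Schedule: 10 min incubation after luciferase reagent addition, room temperature; Measured by: luminescence from luciferase reaction; Read-out: luminescence gain marking luciferase activators.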

Chain of Luciferin 4-monooxygenase (Photinus pyralis) (P08659 whole entry, looked up): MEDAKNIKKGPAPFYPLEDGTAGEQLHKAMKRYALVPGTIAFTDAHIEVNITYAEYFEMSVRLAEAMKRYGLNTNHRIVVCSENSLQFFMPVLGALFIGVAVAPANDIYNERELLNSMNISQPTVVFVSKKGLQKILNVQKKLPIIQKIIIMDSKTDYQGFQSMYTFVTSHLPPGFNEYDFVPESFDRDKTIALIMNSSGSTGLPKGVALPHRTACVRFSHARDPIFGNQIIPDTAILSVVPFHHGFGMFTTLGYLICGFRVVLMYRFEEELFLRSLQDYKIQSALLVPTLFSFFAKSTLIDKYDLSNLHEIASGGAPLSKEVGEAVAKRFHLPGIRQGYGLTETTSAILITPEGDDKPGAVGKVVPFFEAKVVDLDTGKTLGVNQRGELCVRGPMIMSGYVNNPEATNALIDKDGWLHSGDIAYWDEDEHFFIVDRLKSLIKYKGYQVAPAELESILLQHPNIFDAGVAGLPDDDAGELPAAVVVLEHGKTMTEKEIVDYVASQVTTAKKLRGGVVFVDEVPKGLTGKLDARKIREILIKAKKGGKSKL

Row | SMILES | activation factor
1 | O=C(O)CC(Cc1ccccc1)C(=O)Nc1ccc([N+](=O)[O-])cc1 (stereo not drawn) | 1.1
2 | CCC1CCCCN1C(=S)Nc1ccc(C(C)=O)cc1 (stereo not drawn) | 1
3 | Cc1ccc(C)c(NC2=NCC(=O)N2c2ccc3c(c2)OCCO3)c1 | 1.1
4 | COc1ccc(C(=O)Nc2ccc3nc(N4CCCCC4)cc(C)c3c2)cc1OC | 1.1
5 | NC(=O)c1ccccc1N(Cc1ccccc1)S(=O)(=O)c1ccccc1 | 1
6 | Cc1cccc(N2CCC(NCc3c(C(=O)N4CCCCC4)nc4c(C)cccn34)CC2)c1 | 1
7 | COc1ccc(CCC(=O)OCC(=O)Nc2ccc(C)c(S(=O)(=O)N(C)C)c2)cc1 | 1
8 | Cc1cccc(N2C(=O)SC(SC(=Nc3ccccc3)Nc3ccccc3)C2=O)c1 (stereo not drawn) | 1
9 | Cc1ccc(C(=O)N/C(=C\c2cccs2)C(=O)NCCc2ccccn2)cc1C | 1
10 | COc1cccc(CC2(CO)CCCN(CC3=Cc4cc(OC)ccc4OC3)C2)c1 (stereo not drawn) | 1.1
11 | Cc1ccc2[nH]c(C)c(CCNC(=O)NC3CCCCC3)c2c1 | 1
12 | S=C(Nc1cccc(Br)c1)N1CCn2cccc2C1c1cccnc1 (stereo not drawn) | 1.1
13 | NS(=O)(=O)c1ccc(N2C(=O)C3C4CC(C(Br)C4Br)C3C2=O)cc1 (stereo not drawn) | 1
14 | CCc1ccc(C2N3CC4([N+](=O)[O-])CN2CC([N+](=O)[O-])(C3)C4(C)C)cc1 (stereo not drawn) | 1.1
15 | Cc1nnc(SC(C)C(=O)Nc2ccc(S(=O)(=O)NC3CCCCC3)cc2)s1 (stereo not drawn) | 1.1
16 | Cc1ccc(C(=O)NC(=S)NCCN2CCOCC2)cc1 | 1.1
17 | CC(CO)N1CCS(=O)(=O)CC1 (stereo not drawn) | 1.1
18 | CC1CCCN(CCOCCOc2ccccc2-c2ccccc2)C1 (stereo not drawn) | 1
19 | Cc1noc(C)c1CCC(=O)O | 1
20 | CCC1CCCCN1C(=O)CSc1nc2c(c(=O)n(C)c(=O)n2C)n1C (stereo not drawn) | 1
21 | C=C(C)c1cccc(C(C)(C)NC(=O)NC2CCCC2)c1 | 1
22 | COc1ccc(CCCc2nnc(SCc3nc4ccccc4c(=O)[nH]3)n2C)cc1 | 1.1
23 | CCOC(=O)N1CCN(CCC(=O)Nc2cc(OC)ccc2OC)CC1 | 1
24 | Cc1ccc2nc(-c3ccc(NC(=O)CN(C)S(=O)(=O)c4ccccc4)cc3)sc2c1 | 0.7
25 | CC(C)(C)c1ccc(/C=C/C(=O)NC2CCS(=O)(=O)C2)cc1 (stereo not drawn) | 0.9

Row | SMILES | activation factor
26 | O=C(COC(=O)c1ccccc1)Nc1cccc(S(=O)(=O)N2CCOCC2)c1 | 1.1
27 | NS(=O)(=O)c1ccc(CNC(=O)c2ccc(Cl)cc2[N+](=O)[O-])cc1 | 1
28 | CCn1cc(/C=C2/SC(=S)NC2=O)c(C)n1 | 0.8
29 | COc1cccc(NC(=O)c2nn(-c3ccc(OC)cc3OC)c(=O)c3ccccc23)c1 | 1
30 | COc1cc(SC#N)ccc1N=Cc1c(C)[nH]n(-c2ccc(C)cc2)c1=O | 0.9
31 | CCN=C1S/C(=C\c2cc(Br)ccc2OCC(=O)OCC)C(=O)N1CC | 1
32 | CCc1cccc2c(=O)c(C(=O)NCCCOC)c[nH]c12 | 1
33 | CS(=O)(=O)N(CC(=O)N1CCCC1)Cc1ccccc1 | 1.1
34 | O=C(NCCNc1ccc([N+](=O)[O-])cc1)c1cccc2c(Br)cccc12 | 1
35 | Cc1ccc(SCCC(=O)NCc2ccccn2)cc1 | 1
36 | Oc1ccc(Br)cc1C=Nc1ccc2[nH]ncc2c1 | 1
37 | CN(CC(=O)Nc1ccc(S(=O)(=O)N2CCCC2)cc1)Cc1ccc(Cl)c(Cl)c1 | 1
38 | CC(=O)n1c(C=Nc2ccccc2)c(O)c2ccccc21 | 0.4
39 | CC1Cc2ccccc2N1C1=CC(=O)CC(C)(C)C1 (stereo not drawn) | 1.1
40 | Cc1c(NC(=O)CCC2CCCCC2)cc(C(=O)N2CCOCC2)cc1[N+](=O)[O-] | 1.1
41 | CCOCCCNCc1cc(Br)ccc1OCC | 1
42 | O=C(CSc1ccccn1)Nc1nc2c(ccc3ccccc32)s1 | 1.1
43 | CCOc1ccc2nc(NC(=O)c3cc([N+](=O)[O-])ccc3N3CCOCC3)sc2c1 | 1
44 | COc1ccc(-c2nc(CN3CCN(c4ncccn4)CC3)c(C)o2)cc1C | 1
45 | O=C(O)c1ccc2c(c1)C(=O)N(NC(=O)c1ccc(O)cc1)C2=O | 1.1
46 | COC(=O)c1ccc(/C=N/OCC(=O)Nc2cc(F)ccc2F)cc1 | 1
47 | CC(NC(=S)Nc1ccc(S(N)(=O)=O)cc1)c1ccc2c(c1)OCO2 (stereo not drawn) | 1.1
48 | Cc1ccc(NC(=S)N2CCN(c3ncccn3)CC2)cc1C | 1.1
49 | Cc1ccc(C(=O)O)cc1N1C(=O)CCCC1=O | 1
50 | Cn1cc(CN2CCCC(CO)C2)c(-c2ccc(Oc3ccccc3)cc2)n1 (stereo not drawn) | 1.1

Row | SMILES | activation factor
51 | COC(=O)c1ccc(CSc2nnc(N)s2)o1 | 1
52 | COc1ccc(CN2CCCC(C(=O)c3ccc(Cl)cc3)C2)cc1Cn1cncn1 (stereo not drawn) | 1
53 | O=C(CC1Nc2ccccc2NC1=O)Nc1ccccc1NC(=O)CC1Nc2ccccc2NC1=O (stereo not drawn) | 0.9
54 | CCN(CC(=O)NCCc1ccccc1)S(=O)(=O)c1ccc(C)cc1 | 1.1
55 | Cc1nc(N2CCCCC2)sc1C=O | 1
56 | C=CCn1c(SCC(=O)CC(=O)OCC)nc2cc(C(=O)N3CCC(C(N)=O)CC3)ccc2c1=O | 1
57 | COC(=O)c1c(NC(C)=O)sc(C(=O)Nc2ccccc2OC)c1C | 1
58 | COc1cc(/C=N\NC(=O)c2nonc2N)c(OC)cc1Br | 1
59 | CCOC(=O)C1CCN(C(=O)/C=C/c2cc(OC)c(OC)c(OC)c2)CC1 | 1
60 | COc1ccc(S(=O)(=O)NC(C)C)cc1C(=O)NC1CCCCC1 | 1.1
61 | COc1ccccc1C1SCCN1C(=O)c1ccc([N+](=O)[O-])cc1 (stereo not drawn) | 1
62 | CSc1nc(-c2ccccc2)nc(C(Cl)Cl)n1 | 1.1
63 | Cc1nc(-c2ccccc2)sc1C(=O)/C=C/N(C)C | 0.9
64 | COc1ccc(/C=C/C2=CC(C)(C)NC(=S)N2)c(OC)c1 | 1
65 | COc1cc(OC)nc(N/N=C(\c2ccccc2)c2ccncc2)n1 | 1
66 | CCn1ccnc1CN(C)Cc1nc(-c2ccc3c(c2)OCO3)no1 | 1
67 | CCOC(=O)Cc1csc(SCC(=O)NC(C)C23CC4CC(CC(C4)C2)C3)n1 (stereo not drawn) | 1
68 | COc1ccc(C(=O)NC(=S)Nc2ccccc2N2CCN(S(C)(=O)=O)CC2)cc1OC | 1.1
69 | N#C/C(=C(/O)COC(=O)COc1ccc(Cl)cc1)c1nc2ccccc2[nH]1 | 1
70 | O=C(Nc1ccc([N+](=O)[O-])cc1)C1CC12CCC2 (stereo not drawn) | 1
71 | COC(=O)c1c(C)oc2ccc(N(C(=O)Oc3ccccc3)S(=O)(=O)c3ccccc3)cc12 | 1.1
72 | Cc1ccc(Cl)cc1NC(=S)N(CCN(C)C)Cc1cccs1 | 1.1
73 | Cc1cc(/C=N/NC(N)=O)c(C)n1C1CCCCC1 | 1
74 | COC(=O)C(C)N=Cc1ccccc1 (stereo not drawn) | 1.1
75 | CN(c1ccccc1)S(=O)(=O)c1ccc(Cl)c(C(=O)NCCc2c[nH]c3ccccc23)c1 | 1

Row | SMILES | activation factor
76 | COc1cccc(OC)c1C(=O)NC(=S)NCc1ccco1 | 1
77 | CCn1c(/C=C/Nc2ccccc2)[n+](CC)c2ccc(C(=O)OCC(F)(F)F)cc21 | 1
78 | CCOc1ccc(NC(=S)N2CCC(N(C)CC3CCCO3)CC2)cc1 (stereo not drawn) | 1
79 | Cc1nc(CN2CCN(C(=O)CCc3nnc(Cc4c[nH]c5ccccc45)o3)CC2)cs1 | 1
80 | O=C(NCc1ccc(F)cc1)C(c1ccccc1)N(C(=O)c1csnn1)C1CC1 (stereo not drawn) | 1.1
81 | Cc1ccc(CC2S/C(=C(/C#N)C(=O)N3CCOCC3)N(c3ccccc3)C2=O)cc1 (stereo not drawn) | 1.1
82 | C/C=N/NC(=O)CCCC(=O)N/N=C/C | 1
83 | C/C(=N/NS(=O)(=O)c1ccccc1)c1ccc(NC(=O)C(F)(F)F)cc1 | 1
84 | Cc1cc(OC(=O)c2ccccc2Cl)ccc1N1C(=O)CCC1=O | 0.3
85 | Cc1ccc(S(=O)(=O)N2CCN(CC(=O)N/N=C/c3ccc(Br)s3)CC2)cc1 | 1.1
86 | O=C(c1ccc(S(=O)(=O)c2ccccc2)cc1)N1CCCCCC1 | 1
87 | O=C1N/C(=C/c2cccs2)C(=O)N1Cc1ccc(F)cc1 | 1
88 | CC1=CC=CN2C1=NC(=O)CC2(C)C(=O)N(CC(=O)NC1CCCC1)c1ccccc1C (stereo not drawn) | 1.1
89 | Cc1cc(C)n(CCNC(=O)CC2C(=O)NCCN2Cc2ccc(C)o2)n1 (stereo not drawn) | 1
90 | O=C(NNC(=S)NCCCN1CCOCC1)c1ccncc1 | 1.1
91 | COc1cc(/C=C/C(=O)N2c3ccccc3Sc3ccc(C(F)(F)F)cc32)cc(OC)c1OC | 1
92 | CC(=O)Nc1ccc(NC(=S)NC(=O)c2ccc([N+](=O)[O-])c(C)c2)cc1 | 0.9
93 | O=C(COC(=O)C1CCN(S(=O)(=O)c2ccc3c(c2)OCCO3)CC1)Nc1ccccc1OC(F)F | 1
94 | CCc1ccc(OCC(=O)OCC(=O)c2c(N)n(C)c(=O)n(C)c2=O)cc1 | 1.1
95 | O=C(c1ccc(-c2ccccc2)cc1)C1CCCN(C(=O)c2cncs2)C1 (stereo not drawn) | 1.1
96 | O=C(CSC1CC(=O)N(CCc2ccccc2)C1=O)Nc1ccc(Cl)cc1 (stereo not drawn) | 1
97 | CC(=O)Nc1ccc(Nc2nc3c(S(=O)(=O)c4ccc(C)c(C)c4)nnn3c3ccccc23)cc1 | 1
98 | COc1cccc(CNC(=O)Cc2csc(Nc3nc(=S)[nH]c4ccccc34)n2)c1 | 1.1
